Holding throughout (format): functional
Assay [1] concerns Bacillus subtilis. Description: Antibacterial activity Bacillus subtilis NCIM 2250 at 100 ug/disc by agar-well diffusion assay. The following applies: for zone of inhibition at 100 µg/disc: read-out: DIZ. In a few lines:
(§1)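 Agar-well diffusion screen against standard strains. Zone of inhibition is the read-out. Chloramphenicol, nystatin and ravuconazole were run as positive controls.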
For orientation: In agar diffusion tests the substance spreads into inoculated agar from a disc or well.

Assay [2] deals with Aspergillus niger. Description: Antifungal activity Aspergillus niger NCIM 545 at 100 ug/disc by agar-well diffusion assay. The following applies: for zone of inhibition at 100 µg/disc: read-out: DIZ. In a few lines: as §1
The test system of assay [3] is Candida albicans. Description: Antifungal activity Candida albicans NCIM 3471 after 24 to 72 hrs by NCCLS method. In a few lines:
(§2)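 Broth microdilution MIC per NCCLS. Compounds dissolved in DMSO, serially diluted in growth medium, incubated at 37 °C. Read at 24 h for bacteria and 24–72 h for fungi. MIC90 taken as the first well with about 90% growth reduction relative to the drug-free well.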

Assay [4] deals with Pseudomonas aeruginosa. Nature of the assay: Antibacterial activity Pseudomonas aeruginosa NCIM 2036 at 100 ug/disc by agar-well diffusion assay. As to conditions: for zone of inhibition at 100 µg/disc: read-out: DIZ. Summed up: as §1
The test system of assay [5] is Pseudomonas aeruginosa. Nature of the assay: Antibacterial activity Pseudomonas aeruginosa NCIM 2036 after 24 hrs by NCCLS method. In a few lines:
as §2

Assay [6] has as its system Escherichia coli. Description: Antibacterial activity Escherichia coli NCIM 2109 at 100 ug/disc by agar-well diffusion assay. The following applies: for zone of inhibition at 100 µg/disc: read-out: DIZ. In a few lines: as §1
Assay [7] concerns Aspergillus niger. Nature of the assay: Antifungal activity Aspergillus niger NCIM 545 after 24 to 72 hrs by NCCLS method. In a few lines: as §2
The test system of assay [8] is Staphylococcus aureus. Nature of the assay: Antibacterial activity Staphylococcus aureus NCIM 2079 after 24 hrs by NCCLS method. Summed up: as §2
In assay [9] the test system is Escherichia coli. Description: Antibacterial activity Escherichia coli NCIM 2109 after 24 hrs by NCCLS method. Summed up: as §2
In assay [10] the test system is Candida albicans. Description: Antifungal activity Candida albicans NCIM 3471 at 100 ug/disc by agar-well diffusion assay. The following applies: for zone of inhibition at 100 µg/disc: read-out: DIZ. Summed up: as §1
The test system of assay [11] is Staphylococcus aureus. Nature of the assay: Antibacterial activity Staphylococcus aureus NCIM 2079 at 100 ug/disc by agar-well diffusion assay. As to conditions: for zone of inhibition at 100 µg/disc: read-out: DIZ. In a few lines: as §1
For assay [12], the system named is Bacillus subtilis. Nature of the assay: Antibacterial activity Bacillus subtilis NCIM 2250 after 24 hrs by NCCLS method. In a few lines: as §2

Values after ≈ are worked out from the molar mass of the structure shown. Active and inactive are the calls of the source. No cut-off for these calls is given here. Where only a bound is given, the exact number is not on record here.

A word on the MIC: it is the least concentration at which growth counts as inhibited.

For the compound `O=[N+]([O-])c1ccc(/C(Cn2cncn2)=N\Nc2nc(-c3ccc(F)cc3)cs2)cc1`, the zone of inhibition at 100 µg/disc is 11.3 mm with Bacillus subtilis [1], 14.4 mm with Aspergillus niger [2] and 11.2 mm with Candida albicans [10]. In addition, the MIC in the assay on Candida albicans [3] is greater than 64 µg/mL; against Aspergillus niger [7], greater than 64 µg/mL; in the assay with Bacillus subtilis [12] (NCIM 2250, 24 h), greater than 64 µg/mL. Besides, the “diameter of the inhibition zone (DIZ)” value in the assay on Pseudomonas aeruginosa [4], in the assay with Escherichia coli [6] and with Staphylococcus aureus [11] was “inactive” in each case. Also, the MIC entry with Pseudomonas aeruginosa [5], with Staphylococcus aureus [8] and in the assay on Escherichia coli [9] was “inactive” in each case.
As for `O=[N+]([O-])c1ccc(/C(Cn2cncn2)=N\Nc2nc(-c3cc(C(F)(F)F)cc(C(F)(F)F)c3)cs2)cc1`, the “diameter of the inhibition zone (DIZ)” value in the assay with Bacillus subtilis [1], in the assay on Aspergillus niger [2], with Escherichia coli [6] and in the assay with Candida albicans [10] was “inactive” each time. Also, the MIC result in the assay with Candida albicans [3], with Aspergillus niger [7], with Escherichia coli [9] and in the assay on Bacillus subtilis [12] was “inactive” throughout. The zone of inhibition at 100 µg/disc in the assay with Pseudomonas aeruginosa [4] is 16.8 mm; in the assay with Staphylococcus aureus [11], 17.2 mm. For the same compound, the MIC with Pseudomonas aeruginosa [5] (NCIM 2036, 24 h) stood at 64 µg/mL (≈ 118 µM); against Staphylococcus aureus [8] (NCIM 2079, 24 h), 64 µg/mL (≈ 118 µM).
As for `O=[N+]([O-])c1ccc(/C(Cn2cncn2)=N\Nc2nc(-c3ccc([N+](=O)[O-])cc3)cs2)cc1`, the “diameter of the inhibition zone (DIZ)” value with Bacillus subtilis [1], with Aspergillus niger [2], with Candida albicans [10] and with Staphylococcus aureus [11] was “inactive” throughout. The MIC result in the assay with Candida albicans [3], with Aspergillus niger [7], with Staphylococcus aureus [8] and in the assay on Bacillus subtilis [12] was “inactive” throughout. The zone of inhibition at 100 µg/disc with Pseudomonas aeruginosa [4] is 20.8 mm; in the assay with Escherichia coli [6], 10.8 mm. Besides, the MIC is 64 µg/mL (≈ 142 µM) against Pseudomonas aeruginosa [5] (NCIM 2036, 24 h) and greater than 64 µg/mL in the assay on Escherichia coli [9] (NCIM 2109, 24 h).
Consider `Fc1ccc(/C(Cn2cncn2)=N\Nc2nc(-c3ccc(F)cc3)cs2)cc1`, for which the zone of inhibition at 100 µg/disc with Bacillus subtilis [1] stood at 24.4 mm; in the assay on Aspergillus niger [2], 20.4 mm; in the assay with Pseudomonas aeruginosa [4], 24.1 mm; in the assay with Escherichia coli [6], 21.5 mm; in the assay with Candida albicans [10], 16.3 mm; with Staphylococcus aureus [11], 16.1 mm. The MIC in the assay with Candida albicans [3] came out at 64 µg/mL (≈ 161 µM); with Pseudomonas aeruginosa [5] (NCIM 2036, 24 h), 32 µg/mL (≈ 80.7 µM); in the assay with Aspergillus niger [7], 16 µg/mL (≈ 40.4 µM); against Staphylococcus aureus [8] (NCIM 2079, 24 h) it was 64 µg/mL (≈ 161 µM); against Escherichia coli [9] (NCIM 2109, 24 h), 32 µg/mL (≈ 80.7 µM); in the assay on Bacillus subtilis [12] (NCIM 2250, 24 h), 32 µg/mL (≈ 80.7 µM).
Consider `Fc1ccc(/C(Cn2cncn2)=N\Nc2nc(-c3ccc(Cl)cc3)cs2)cc1`, for which the zone of inhibition at 100 µg/disc turned out to be 20.5 mm in the assay with Bacillus subtilis [1]; 20.7 mm with Aspergillus niger [2]; 15.9 mm with Escherichia coli [6]; 18.8 mm in the assay with Candida albicans [10]; 22.3 mm with Staphylococcus aureus [11]. Also, the MIC against Candida albicans [3] was 32 µg/mL (≈ 77.5 µM); in the assay with Aspergillus niger [7] it was 16 µg/mL (≈ 38.8 µM); in the assay on Staphylococcus aureus [8] (NCIM 2079, 24 h) it was 64 µg/mL (≈ 155 µM); with Escherichia coli [9] (NCIM 2109, 24 h), greater than 64 µg/mL; against Bacillus subtilis [12] (NCIM 2250, 24 h) it was 32 µg/mL (≈ 77.5 µM). The “diameter of the inhibition zone (DIZ)” value in the assay on Pseudomonas aeruginosa [4] is “inactive”. Also, in the assay on Pseudomonas aeruginosa [5], the MIC entry was “inactive”.
`Fc1ccc(-c2csc(N/N=C(/Cn3cncn3)c3ccc(Cl)cc3)n2)cc1`: the zone of inhibition at 100 µg/disc in the assay on Bacillus subtilis [1] is 16.8 mm; with Aspergillus niger [2], 18.8 mm; with Escherichia coli [6], 13.9 mm; in the assay with Candida albicans [10], 19.1 mm; in the assay on Staphylococcus aureus [11], 25.7 mm. For the same compound, the MIC was 32 µg/mL (≈ 77.5 µM) with Candida albicans [3]; 32 µg/mL (≈ 77.5 µM) in the assay on Aspergillus niger [7]; 32 µg/mL (≈ 77.5 µM) in the assay with Staphylococcus aureus [8] (NCIM 2079, 24 h); greater than 64 µg/mL against Escherichia coli [9] (NCIM 2109, 24 h); 64 µg/mL (≈ 155 µM) in the assay with Bacillus subtilis [12] (NCIM 2250, 24 h). Also, the “diameter of the inhibition zone (DIZ)” value in the assay on Pseudomonas aeruginosa [4] is “inactive”. In addition, the MIC entry in the assay with Pseudomonas aeruginosa [5] is “inactive”.
As for `O=[N+]([O-])c1ccc(/C(Cn2cncn2)=N\Nc2nc(-c3ccc(Cl)cc3)cs2)cc1`, the values for the zone of inhibition at 100 µg/disc in the assay on Bacillus subtilis [1] and in the assay on Staphylococcus aureus [11] were 15.8 mm and 14.2 mm, respectively. For the same compound, the “diameter of the inhibition zone (DIZ)” value in the assay on Aspergillus niger [2], in the assay with Pseudomonas aeruginosa [4], with Escherichia coli [6] and in the assay on Candida albicans [10] was “inactive” throughout. In addition, the MIC entry with Candida albicans [3], in the assay on Pseudomonas aeruginosa [5], with Aspergillus niger [7] and in the assay with Escherichia coli [9] was “inactive” in each case. Moreover, the MIC against Staphylococcus aureus [8] (NCIM 2079, 24 h) was greater than 64 µg/mL; in the assay with Bacillus subtilis [12] (NCIM 2250, 24 h), 64 µg/mL (≈ 145 µM).
Take `Clc1ccc(/C(Cn2cncn2)=N\Nc2nc(-c3ccc(Br)cc3)cs2)cc1`: the “diameter of the inhibition zone (DIZ)” value with Bacillus subtilis [1], in the assay on Escherichia coli [6] and with Candida albicans [10] was “inactive” in each case. Also, the figures for the zone of inhibition at 100 µg/disc in the assay on Aspergillus niger [2], in the assay on Pseudomonas aeruginosa [4] and with Staphylococcus aureus [11] were 18.6 mm, 23.9 mm and 19.1 mm, respectively. Also, the MIC result in the assay with Candida albicans [3], in the assay on Escherichia coli [9] and with Bacillus subtilis [12] was “inactive” in each case. For the same compound, the MIC in the assay with Pseudomonas aeruginosa [5] (NCIM 2036, 24 h) was found to be 32 µg/mL (≈ 67.5 µM); against Aspergillus niger [7] it was 64 µg/mL (≈ 135 µM); in the assay with Staphylococcus aureus [8] (NCIM 2079, 24 h) it was 64 µg/mL (≈ 135 µM).
Consider `Clc1ccc(-c2csc(N/N=C(/Cn3cncn3)c3ccc(Br)cc3)n2)cc1`, for which the zone of inhibition at 100 µg/disc worked out at 17.3 mm in the assay with Bacillus subtilis [1]; 16.7 mm in the assay on Aspergillus niger [2]; 21.7 mm with Pseudomonas aeruginosa [4]; 16.2 mm with Candida albicans [10]; 13.1 mm with Staphylococcus aureus [11]. Besides, the MIC is 64 µg/mL (≈ 135 µM) against Candida albicans [3]; 32 µg/mL (≈ 67.5 µM) with Pseudomonas aeruginosa [5] (NCIM 2036, 24 h); 32 µg/mL (≈ 67.5 µM) against Aspergillus niger [7]; greater than 64 µg/mL against Staphylococcus aureus [8] (NCIM 2079, 24 h); 64 µg/mL (≈ 135 µM) against Bacillus subtilis [12] (NCIM 2250, 24 h). Besides, the “diameter of the inhibition zone (DIZ)” value with Escherichia coli [6] is “inactive”. The MIC entry in the assay with Escherichia coli [9] is “inactive”.
On to `FC(F)(F)c1cc(/C(Cn2cncn2)=N\Nc2nc(-c3ccc(Br)cc3)cs2)cc(C(F)(F)F)c1`, for which the zone of inhibition at 100 µg/disc was 10.1 mm in the assay on Bacillus subtilis [1], 20.4 mm in the assay on Pseudomonas aeruginosa [4] and 17 mm in the assay on Escherichia coli [6]. The “diameter of the inhibition zone (DIZ)” value in the assay with Aspergillus niger [2], in the assay with Candida albicans [10] and in the assay with Staphylococcus aureus [11] was “inactive” in each case. The MIC result in the assay on Candida albicans [3], in the assay on Aspergillus niger [7] and with Staphylococcus aureus [8] was “inactive” in each case. Besides, the MIC is 32 µg/mL (≈ 55.6 µM) with Pseudomonas aeruginosa [5] (NCIM 2036, 24 h); greater than 64 µg/mL with Escherichia coli [9] (NCIM 2109, 24 h); greater than 64 µg/mL with Bacillus subtilis [12] (NCIM 2250, 24 h).
`O=C(O)c1cn(C2CC2)c2cc(N3CCNCC3)c(F)cc2c1=O` [CIPROFLOXACIN]: the zone of inhibition at 100 µg/disc with Bacillus subtilis [1] is 26.7 mm; in the assay with Pseudomonas aeruginosa [4], 30.9 mm; in the assay with Escherichia coli [6], 26.2 mm; in the assay on Staphylococcus aureus [11], 28.4 mm. The minimum inhibitory concentration (MIC) in the assay with Pseudomonas aeruginosa [5] (NCIM 2036, 24 h) came out at 16 µg/mL (≈ 48.3 µM); with Bacillus subtilis [12] (NCIM 2250, 24 h), 16 µg/mL (≈ 48.3 µM).
Regarding NYSTATIN, the inhibition zone (IZ) with Aspergillus niger [2] is 21.6 mm; with Candida albicans [10] it was 23.3 mm. For the same compound, the MIC against Candida albicans [3] and against Aspergillus niger [7] was 16 µg/mL throughout.
